In one assay the target is Prostacyclin receptor (Homo sapiens, UniProt P43119). Kind of assay: Inhibition of [3H]APS-314d binding to prostacyclin receptors (IP) of human platelet membrane. Summed up: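 Human platelet membranes (10 μg protein; freeze-thawed washed platelets, 40000g pellet) in 50 mM Tris, 5 mM MgCl₂, pH 7.4 were incubated with [³H]APS-314d sodium and compound for 60 min at 4 °C. Bound ligand was separated by GF/C filtration and counted by liquid scintillation. Nonspecific binding was set with 10 μM APS-314d sodium. Ki was derived from IC50 via the Cheng–Prusoff form.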

The species entered for assay [1] is Homo sapiens. The assay is described as follows: Inhibition of ADP (5 uM) induced platelet aggregation in human platelet rich plasma. The format is functional, organism-based. Summed up: (§1)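 Human volunteer blood was citrated 9:1 with 3.8% sodium citrate and spun at 90–140g for 10 min at room temperature to give PRP; platelet-poor plasma came from a 1400g spin and set 100% aggregation. PRP was preincubated 1 min with compound at various concentrations, then stimulated. Light transmission was recorded for 5 min. Percent inhibition was taken against vehicle, N = 3; IC50 is 50% inhibition.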

The species entered for assay [2] is Homo sapiens. Kind of assay: Inhibition of U-46,619 (2 uM) induced platelet aggregation in human platelet rich plasma. The format is functional, organism-based. Summed up:
as §1

In another assay the target is T1, Thromboxane A2 receptor (Homo sapiens, UniProt P21731).
T1 sequence (P21731 whole entry): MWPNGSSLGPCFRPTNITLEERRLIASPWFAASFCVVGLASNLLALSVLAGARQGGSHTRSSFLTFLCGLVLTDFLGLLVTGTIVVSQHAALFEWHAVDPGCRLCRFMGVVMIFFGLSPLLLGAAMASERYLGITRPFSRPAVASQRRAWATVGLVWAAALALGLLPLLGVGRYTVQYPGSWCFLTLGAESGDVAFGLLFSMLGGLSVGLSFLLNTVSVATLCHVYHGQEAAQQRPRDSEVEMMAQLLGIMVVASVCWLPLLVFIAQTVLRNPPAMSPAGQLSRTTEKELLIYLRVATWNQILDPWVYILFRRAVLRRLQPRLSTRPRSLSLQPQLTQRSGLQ
Kind of assay: Inhibition of [3H]SQ-29,548 binding to thromboxane A2 receptors (TP) of human platelet membrane. Summed up: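 Washed human platelets from citrated, indomethacin-treated blood were freeze-thawed three times. Membranes were pelleted at 40000g and used at 10 μg protein in 50 mM Tris, 5 mM MgCl₂, pH 7.4. They were incubated with [³H]SQ-29548 and compound for 30 min at 25 °C, then filtered on GF/C and counted by scintillation. Nonspecific binding was set with 10 μM SQ-29548. Ki = IC50/(1 + L/Kd).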

The test system of assay [3] is Monkey. The assay is described as follows: Ex vivo inhibition of platelet aggregation induced by ADP (10 uM) in cynomolgus monkey platelet rich plasma. As to conditions: Cercopithecidae.
Assay [4] is filed under the species Homo sapiens. Kind of assay: Inhibition of U-46,619 (4 uM) induced platelet aggregation in human platelet rich plasma. The format is functional, organism-based.
Assay [5] relates to Monkey. The assay is described as follows: Ex vivo inhibition of platelet aggregation induced by ADP (5 uM) in cynomolgus monkey platelet rich plasma. It is filed as functional, organism-based. Conditions: Cercopithecidae.

Bounds are passed on as bounds.

Sequence of Prostacyclin receptor (P43119 whole entry): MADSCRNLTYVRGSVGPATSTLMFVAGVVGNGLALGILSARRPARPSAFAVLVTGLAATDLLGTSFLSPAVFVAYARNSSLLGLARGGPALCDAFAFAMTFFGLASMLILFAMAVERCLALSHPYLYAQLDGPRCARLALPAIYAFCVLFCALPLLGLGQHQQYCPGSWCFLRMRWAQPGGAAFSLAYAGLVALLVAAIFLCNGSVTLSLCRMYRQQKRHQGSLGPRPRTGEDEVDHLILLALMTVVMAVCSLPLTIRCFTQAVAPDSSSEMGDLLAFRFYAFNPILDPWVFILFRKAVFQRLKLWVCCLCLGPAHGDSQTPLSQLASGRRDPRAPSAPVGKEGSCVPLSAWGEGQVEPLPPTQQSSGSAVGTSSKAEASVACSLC

The term Ki denotes the equilibrium dissociation constant of an inhibitor or competing ligand from its target. Usually IC50 stands for the point on the concentration scale where inhibition reaches its midpoint. In the case of `CC(SCCc1c(CCO)oc2c(OCC(=O)O)cccc12)(c1ccccc1)c1ccccc1`, the Ki on Prostacyclin receptor stood at 0.21 µM; on Thromboxane A2 receptor, 0.078 µM. Besides, the half-inhibitory concentration (IC50) amounted to 0.71 µM in the assay filed under Homo sapiens [1] (Homo sapiens, Plasma) and 0.54 µM in the assay listed under Homo sapiens [2].

For the compound `O=C(O)COc1cccc2c(CCCSCCC(c3ccccc3)c3ccccc3)coc12`, the results for the inhibition constant (Ki) on Prostacyclin receptor and at Thromboxane A2 receptor were 2.9 µM and greater than 15 µM, respectively. Moreover, the IC50 in the assay filed under Homo sapiens [1] (Homo sapiens, Plasma) is greater than 100 µM; in the assay filed under Homo sapiens [2], greater than 100 µM.

`CC(c1ccccc1)(c1ccccc1)S(=O)(=O)CCc1c(CO)oc2c(OCC(=O)O)cccc12`: the Ki on Prostacyclin receptor stood at 1.9 µM; at Thromboxane A2 receptor, 0.0043 µM. In addition, the IC50 in the assay filed under Homo sapiens [1] (Homo sapiens, Plasma) amounted to 3 µM; in the assay listed under Homo sapiens [2] it was 0.31 µM.

In the case of `CC(SCCc1c(CO)oc2c(OCC(=O)O)cccc12)(c1ccccc1)c1ccccc1` [listing 1 of 2 here], the Ki on Prostacyclin receptor was found to be 0.53 µM; at Thromboxane A2 receptor, 0.0045 µM. Besides, the IC50 in the assay filed under Homo sapiens [1] is 2.2 µM; in the assay listed under Homo sapiens [2] it was 0.17 µM.

Regarding `CCCC(SCCc1c(CO)oc2c(OCC(=O)O)cccc12)(c1ccccc1)c1ccccc1`, the inhibition constant (Ki) on Prostacyclin receptor was greater than 2.3 µM; on Thromboxane A2 receptor it was greater than 5.9 µM. Moreover, the IC50 is greater than 100 µM in the assay filed under Homo sapiens [1] (Homo sapiens, Plasma) and 56 µM in the assay listed under Homo sapiens [2].

On to `CCC(SCCc1c(CO)oc2c(OCC(=O)O)cccc12)(c1ccccc1)c1ccccc1`, for which the Ki at Prostacyclin receptor worked out at 3.4 µM; on Thromboxane A2 receptor, 0.18 µM. In addition, the IC50 in the assay listed under Homo sapiens [1] (Homo sapiens, Plasma) was found to be 56 µM; in the assay listed under Homo sapiens [2], 3.8 µM.

On to `O=C(O)COc1cccc2c(CCSCC(c3ccccc3)c3ccccc3)coc12`, for which the inhibition constant Ki at Prostacyclin receptor was 0.08 µM; at Thromboxane A2 receptor, 3.1 µM. For the same compound, the IC50 in the assay listed under Homo sapiens [1] (Homo sapiens, Plasma) came to 0.73 µM; in the assay listed under Homo sapiens [2], 0.51 µM.

Consider `CC(SCCc1c(CCCO)oc2c(OCC(=O)O)cccc12)(c1ccccc1)c1ccccc1`, for which the Ki at Prostacyclin receptor was 5.8 µM; at Thromboxane A2 receptor it was 0.072 µM. In addition, the IC50 in the assay filed under Homo sapiens [1] (Homo sapiens, Plasma) was 9 µM; in the assay listed under Homo sapiens [2] it was 2.9 µM.

Turning to `CC(c1ccccc1)(c1ccccc1)[S+]([O-])CCc1c(CO)oc2c(OCC(=O)O)cccc12` (stereo not given), the Ki was greater than 10 µM at Prostacyclin receptor and 0.051 µM on Thromboxane A2 receptor. The IC50 amounted to 7.9 µM in the assay filed under Homo sapiens [1] (Homo sapiens, Plasma) and 1.7 µM in the assay filed under Homo sapiens [2].

`O=C(O)COc1cccc2c(CSC(c3ccccc3)c3ccccc3)coc12`: the values for the inhibition constant (Ki) on Prostacyclin receptor and on Thromboxane A2 receptor were 4.7 µM and 5.1 µM, respectively. Also, the 50% inhibitory concentration (IC50) in the assay listed under Homo sapiens [1] (Homo sapiens, Plasma) is greater than 100 µM; in the assay filed under Homo sapiens [2], greater than 100 µM.

As to `O=C(O)COc1cccc2c(CCCSC(c3ccccc3)c3ccccc3)coc12`, the figures for the Ki on Prostacyclin receptor and on Thromboxane A2 receptor were 0.27 µM and 3.1 µM, respectively. The IC50 in the assay listed under Homo sapiens [1] (Homo sapiens, Plasma) worked out at 1.9 µM; in the assay filed under Homo sapiens [2] it was 1.6 µM.

`O=C(O)COc1cccc2c(CCCSCC(c3ccccc3)c3ccccc3)coc12`: the inhibitory constant (Ki) at Prostacyclin receptor was 0.4 µM; at Thromboxane A2 receptor it was greater than 15 µM. The IC50 in the assay filed under Homo sapiens [1] (Homo sapiens, Plasma) came to 1.7 µM; in the assay filed under Homo sapiens [2] it was 1.4 µM.

In the case of `CC(SCCc1c(CO)oc2c(OCC(=O)O)cccc12)(c1ccccc1)c1ccccc1` [listing 2 of 2 here], the IC50 worked out at 0.14 µM in the assay on Monkey [3], 2.2 µM in the assay filed under Homo sapiens [1], 0.12 µM in the assay listed under Homo sapiens [4] and 3.7 µM in the assay with Monkey [5].

Consider `CC#CCC(C)[C@H](O)/C=C/[C@@H]1[C@H]2c3cccc(CCCC(=O)O)c3O[C@H]2C[C@H]1O` (stereo not given in full) [BERAPROST SODIUM], for which the IC50 in the assay listed under Homo sapiens [1] (Homo sapiens, Plasma) amounted to 0.0076 µM; in the assay filed under Homo sapiens [4], 0.0057 µM.

As for `O=C(O)COc1cccc2c(CSCC(c3ccccc3)c3ccccc3)coc12`, the inhibition constant (Ki) was 0.68 µM on Prostacyclin receptor and 2.5 µM at Thromboxane A2 receptor. For the same compound, the IC50 came to 19.9 µM in the assay listed under Homo sapiens [1] (Homo sapiens, Plasma) and 17.3 µM in the assay filed under Homo sapiens [2].

In the case of `O=C(O)CCC/C=C\C[C@@H]1[C@H](CNNC(=O)Nc2ccccc2)[C@H]2CC[C@H]1O2`, the concentration for half-maximal inhibition (IC50) was greater than 10 µM in the assay listed under Homo sapiens [1] (Homo sapiens, Plasma) and 0.021 µM in the assay filed under Homo sapiens [4].

For the compound `O=C(O)COc1cccc2c(CCSC(c3ccccc3)c3ccccc3)coc12`, the IC50 in the assay filed under Homo sapiens [1] (Homo sapiens, Plasma) turned out to be 5.9 µM; in the assay listed under Homo sapiens [2], 0.56 µM. Further, the Ki at Thromboxane A2 receptor stood at 0.31 µM.

In the case of `O=C(O)COc1cccc2c(CCSC(c3ccccc3)c3ccccc3)c(CO)oc12`, the Ki on Prostacyclin receptor was determined as 0.75 µM; on Thromboxane A2 receptor it was 0.088 µM. In addition, the IC50 was 3.3 µM in the assay filed under Homo sapiens [1] (Homo sapiens, Plasma) and 0.46 µM in the assay listed under Homo sapiens [2].

Take `O=C(O)COc1cccc2c(CCSCCC(c3ccccc3)c3ccccc3)coc12`: the Ki on Prostacyclin receptor is 0.56 µM; on Thromboxane A2 receptor, greater than 10 µM. The IC50 in the assay listed under Homo sapiens [1] (Homo sapiens, Plasma) was 5.2 µM; in the assay listed under Homo sapiens [2] it was 5.4 µM.

As to `CC(SCCc1coc2c(OCC(=O)O)cccc12)(c1ccccc1)c1ccccc1`, the Ki amounted to 0.57 µM on Prostacyclin receptor and 0.026 µM on Thromboxane A2 receptor. The IC50 worked out at 8.1 µM in the assay listed under Homo sapiens [1] (Homo sapiens, Plasma) and 0.58 µM in the assay listed under Homo sapiens [2].

On to `O=C(O)COc1cccc2c(CCSC(c3ccccc3)(c3ccccc3)C(F)(F)F)c(CO)oc12`, for which the Ki at Prostacyclin receptor amounted to 0.76 µM; at Thromboxane A2 receptor, 0.15 µM. The IC50 in the assay filed under Homo sapiens [1] (Homo sapiens, Plasma) was 1.5 µM; in the assay filed under Homo sapiens [2], 0.52 µM.

Regarding `O=C(O)COc1cccc2c(CSCCC(c3ccccc3)c3ccccc3)coc12`, the inhibition constant Ki on Prostacyclin receptor came to 0.58 µM; at Thromboxane A2 receptor, 3.1 µM. Moreover, the IC50 in the assay filed under Homo sapiens [1] (Homo sapiens, Plasma) stood at 12.8 µM; in the assay filed under Homo sapiens [2] it was 10 µM.

Take `O=C(O)COc1cccc2c1CCC=C2CCO/N=C(\c1ccccc1)c1cccnc1`: the IC50 amounted to 0.17 µM in the assay listed under Homo sapiens [1] (Homo sapiens, Plasma) and 0.17 µM in the assay listed under Homo sapiens [4].

For the origin of these results see ChEMBL document CHEMBL1141147, “Development of dual-acting benzofurans for thromboxane A2 receptor antagonist and prostacyclin receptor agonist: synthesis, structure-activity relationship, and evaluation of benzofuran derivatives” (J Med Chem, 2005).
